# The entries come from a sample that favours hits as a whole.
# UPR XBP1 act – adaptive UPR (XBP1) activation; CHO-XBP1 luciferase reporter, IRE1-XBP1 UPR activation, luminescence; percent of tunicamycin response, DMSO as zero; activation, % at 20 µM; 0.33% of 330,000 active; AID 463104;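 active = versus positive control, 20 µM dose yields 30% or more activation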;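 note: 100% = tunicamycin at 10 µg/mL and 0% = DMSO only wells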
#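 Signal: luciferase luminescence; Assay system: CHO-XBP1 luciferase reporter cells; Amount: one thousand reporter cells per well; Dosing: 20 µM single concentration, DMSO 1%; Benchmarks: high control tunicamycin 10 µg/mL final, low control DMSO vehicle only; Schedule: 6 h compound exposure at 37 °C, 5% CO2; Evaluation: percent activation relative to tunicamycin reference.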
# CHOP inh – inhibitors of CHOP induction in ER stress response; inhibition, % at 10 µM; CHO-K1 CHOP-promoter luciferase, tunicamycin-induced, 15-18 h; 3.8% of 220,000 active; AID 2732;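 active = compounds that reduced the stress-induced luciferase reporter signal by more than about 70% of percent inhibition, limit read from the data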;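 note: 0% = tunicamycin plus vehicle and 100% = wells without tunicamycin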
# UPR CHOP act – activators of apoptotic arm of unfolded protein response (CHOP); CHO-CHOP luciferase reporter, UPR activation, luminescence; percent of tunicamycin response over DMSO baseline; activation, % at 10 µM; 0.34% of 330,000 active;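 active = at 10 µM dose, activation of 40% or more, normalized to positive control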;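 note: 100% = tunicamycin at 10 µg/mL and 0% = DMSO alone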
#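 System: CHO-CHOP luciferase reporter cell line; amount: 500 cells/well; buffer or medium: F12 medium containing 10% fetal bovine serum; incubation: 6 h compound exposure at 37 °C after overnight seeding; measured by: luciferase luminescence after 10 min with Steady-Glo reagent; evaluation: % reporter activation, DMSO baseline versus tunicamycin full activation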
# PvdQ inh – P. aeruginosa PvdQ acylase inhibition. purified PvdQ acylase, fluorescence plate reader. inhibition, % at 10 µM. 0.063% of 340,000 active. AID 488965; in the data active = inhibition above about 30%, passing the limit was not always enough;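 note: 0% = vehicle neutral wells and 100% = reference inhibitor wells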
# * hit, by the source's call; . = no result given.
SMILES,UPR XBP1 act,CHOP inh,UPR CHOP act,PvdQ inh
CCN1CCCC1CNC(=O)c1cc2c(C)nc3ccccc3c2o1 (stereo not given),0,.,1,-11
C=C(C)COc1ccc(-c2[nH]ncc2-c2ccc(Br)cc2)c(O)c1,0,106*,27,-7
O=C(CNS(=O)(=O)c1cccc(Cl)c1)OCc1csc(-c2ccccc2)n1,8,90*,3,-3
CC(=O)N1CC=C2C(C#N)=C(N)C(C#N)(C#N)C(CCc3ccccc3)C2C1 (stereo not given),-1,73*,-1,-6
Nc1nc(Nc2cccc(F)c2)nc(NCc2ccco2)c1[N+](=O)[O-],10,84*,1,-6
C=CCc1cccc(/C=N/NC(=O)c2ccccc2Br)c1O,3,26,0,-7
Cc1ccc(C)c(NC(=S)NNC(=O)c2csc3c2CCC(C)C3)c1 (stereo not given),1,90*,0,-18
Fc1ccccc1CNc1cc(Cl)cc(Cl)c1,0,90*,1,10
C=CCN1C(=O)/C(=C\c2ccc(Cl)cc2)N=C1SCC(=O)NCCC,2,76*,-2,10
Cc1cc(C(=O)COC(=O)c2ccc(Cl)c(S(N)(=O)=O)c2)c(C)n1C1CC1,1,.,7,-15
O=C(Nc1ccc(Cl)cc1)Nc1cc([N+](=O)[O-])ccc1F,5,71*,2,-15
O=C(NCCCN1CCc2ccccc2C1)Nc1ccc(Cl)cc1,4,-26,0,-15
CC(NC(=O)C(=O)N/N=C\c1ccc([N+](=O)[O-])cc1)c1ccccc1 (stereo not given),-4,84*,0,-14
CN(C)C(=O)CN1C(=O)NC(c2ccccc2)(c2ccccc2)C1=O,4,.,1,-9
O=c1[nH]nc(Cc2ccc(-c3cccc(Cl)c3)o2)c2ccccc12,5,72*,7,-6
Cc1cccc(S(=O)(=O)c2c(N)n(/N=C/c3ccccc3)c3nc4ccccc4nc23)c1,-3,11,4,8
CCOC(=O)C1=NOC(CNc2ncc(C(F)(F)F)cc2Cl)C1 (stereo not given),0,2,3,-3
O=C(NCc1ccccc1)c1c(O)c2ccccc2[nH]c1=O,-2,.,5,-6
COc1ccc([C@@H]2[C@@H]3C(=O)N(C(C)(C)C)C(=O)[C@@H]3[C@]3(C)C(=O)N(c4ccc(C)cc4)C(=O)N23)cc1,-1,.,1,-8
Nc1nccnc1C(=O)OCC(=O)c1ccc[nH]1,-2,.,1,-8
Cc1cc([N+](=O)[O-])ccc1NC(=O)c1cc2ccccc2o1,0,.,5,-5
COc1ccc(NC(=O)NCCN2CCN(c3cc(OC)ccc3OC)CC2)cc1,-4,.,-3,-9
O=S(=O)(c1ccccc1)c1cnn2c(C(F)(F)F)cc(-c3ccc(F)cc3)nc12,2,71*,0,6
Cc1cc2cc(C)c(NCCNC(=O)c3ccccc3)nc2cc1C,6,90*,1,-13
CSc1ccccc1OCc1cc(C(=O)NCc2csc(C(C)C)n2)no1,-3,.,1,-24
SMILES,UPR XBP1 act,CHOP inh,UPR CHOP act,PvdQ inh
COc1ccc(N2CCN(C(=O)Cn3cnc4c(cnn4-c4ccccc4)c3=O)CC2)cc1,-2,11,0,-4
Cc1cc(C)nc(NS(=O)(=O)c2ccc(N/C=C\C(=O)c3ccc(Cl)cc3)cc2)n1,4,82*,-2,-7
O=c1oc(-c2ccc(O)c(O)c2)cc2cc(O)cc(O)c12,11,.,9,-3
CCc1ccc(-c2csc(NC(=O)C3CC(=O)N(c4ccc5c(c4)OCCO5)C3)n2)cc1 (stereo not given),-4,85*,2,0
COc1ccc(NC2=CC(c3ccc(OC)cc3)N(c3ccc(OC)cc3)C2=O)cc1 (stereo not given),3,18,-3,-11
CCc1sc(C(=O)NCCc2ccc(S(N)(=O)=O)cc2)cc1Br,-1,12,-2,-3
CCN(CCCNC(=O)CN1C(=O)COc2ccccc21)c1cccc(C)c1,-5,86*,0,-3
C#CCSc1ncc(-c2ccccc2)cn1,-1,-11,3,48*
CCCN(CCC)C(=O)c1ccc2c(c1)N(CC)C(=O)c1ccccc1S2(=O)=O,-2,.,-1,-6
Cc1ccc(NC(=O)COc2ccc3oc4c(c3c2)CCCC4)nc1,6,76*,-3,1
C=CCn1c(COc2cccc(C)c2C)nnc1SCC(=O)N1CCN(c2ccccc2)CC1,-5,71*,-1,10

# Assay outcomes: PubChem BioAssay, several laboratories
